One compound from publication PMC3076536 (Journal of the American Chemical Society, 2011) can be followed below.

For assay [1], the target named is T1, GSK3β (Homo sapiens, UniProt P49841). Kind of assay: Radioactive [γ-33P]ATP kinase activity assay, GSK3β. In kind it is biochemical. As to conditions: read-out: IC50 GSK3β; 100 μM ATP. The gist of the method: (§1)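 Commercial human kinase and substrate were used, except the PAK1 kinase domain (residues 249–545), which was expressed and purified in-house. Serial inhibitor concentrations were preincubated 15 min with kinase and substrate in 20 mM MOPS pH 7.0, 30 mM MgCl₂, 0.8 μg/μL BSA and 5% DMSO. The reaction was started with ATP (final 100 μM) plus [γ-³³P]ATP. Reactions were spotted on P81 paper, washed and scintillation-counted. IC50 was the concentration giving background-corrected CPM at 50% of control.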

The next assay has as its target FLT4 (Homo sapiens, UniProt P35916). The assay is described as follows: Radioactive [γ-33P]ATP kinase activity assay, FLT4. In kind it is biochemical. As to conditions: read-out: IC50 FLT4; 100 μM ATP. The method, boiled down:
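Radiometric assay with commercial human FLT4 and substrate. Serial inhibitor concentrations were preincubated 45 min with kinase and substrate in 20 mM MOPS pH 7.0, 30 mM MgCl₂, 0.8 μg/μL BSA and 5% DMSO. The reaction was started with ATP (final 100 μM) containing [γ-³³P]ATP. Reactions were stopped on P81 paper, washed and scintillation-counted. IC50 was the concentration giving 50% of control CPM after background correction.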

For assay [2], the system named is panels of human wild type protein kinases. The assay is described as follows: Millipore KinaseProfiler selectivity profile over whole panel. As to conditions: compound 10 nM, 10 μM ATP, panel of 102 kinases. In kind it is biochemical. The method, boiled down: (§2)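 Single-concentration screen on a commercial panel of human wild-type kinases. Test compound was at 10 nM with 10 μM ATP. Only kinases whose assay concentration was at or below the inhibitor concentration were included, giving 102 kinases. Percentage kinase activity was measured in duplicate and averaged.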

Another assay has as its target MLCK. Kind of assay: Radioactive [γ-33P]ATP kinase activity assay, MLCK. As to conditions: read-out: IC50 MLCK; 100 μM ATP. In kind it is biochemical, human. The method, boiled down:
as §1

A further assay concerns the target DAPK1 (Homo sapiens, UniProt P53355). The assay is described as follows: Radioactive [γ-33P]ATP kinase activity assay, DAPK1. In kind it is biochemical. As to conditions: read-out: IC50 DAPK1; 100 μM ATP. The gist of the method:
as §1

Assay [3] addresses T2, GSK3α (Homo sapiens, UniProt P49840). The assay is described as follows: Millipore KinaseProfiler single-concentration screen, GSK3α. In kind it is biochemical. As to conditions: compound 10 nM, 10 μM ATP. The method, boiled down: as §2
Assay [4] concerns the target T3, PIM1 (Homo sapiens, UniProt P11309). The assay is described as follows: Radioactive [γ-33P]ATP kinase activity assay, PIM1. Format: biochemical. Conditions: read-out: IC50 PIM1; 100 μM ATP. The method, boiled down:
as §1

The target of assay [5] is T3, PIM1. The assay is described as follows: Millipore KinaseProfiler single-concentration screen, PIM1. In kind it is biochemical. Conditions: compound 10 nM, 10 μM ATP. The method, boiled down:
as §2

In assay [6] the target is T1, GSK3β. The assay is described as follows: Millipore KinaseProfiler single-concentration screen, GSK3β. Format: biochemical. Conditions: compound 10 nM, 10 μM ATP. The gist of the method: as §2
The target of assay [7] is PAK1 kinase domain (residues 249 to 545) (Homo sapiens, UniProt Q13153). Kind of assay: Radioactive [γ-33P]ATP kinase activity assay, PAK1. In kind it is biochemical. Conditions: read-out: IC50 PAK1; 100 μM ATP. The gist of the method:
as §1

Assay [8] addresses T2, GSK3α. The assay is described as follows: Radioactive [γ-33P]ATP kinase activity assay, GSK3α. In kind it is biochemical. The method, boiled down: as §1
The next assay deals with CLK2 (Homo sapiens, UniProt P49760). Kind of assay: Millipore KinaseProfiler single-concentration screen, CLK2. In kind it is biochemical. Conditions: compound 10 nM, 10 μM ATP. The gist of the method: as §2

Structures are written as SMILES.

T2 sequence (P49840 whole entry): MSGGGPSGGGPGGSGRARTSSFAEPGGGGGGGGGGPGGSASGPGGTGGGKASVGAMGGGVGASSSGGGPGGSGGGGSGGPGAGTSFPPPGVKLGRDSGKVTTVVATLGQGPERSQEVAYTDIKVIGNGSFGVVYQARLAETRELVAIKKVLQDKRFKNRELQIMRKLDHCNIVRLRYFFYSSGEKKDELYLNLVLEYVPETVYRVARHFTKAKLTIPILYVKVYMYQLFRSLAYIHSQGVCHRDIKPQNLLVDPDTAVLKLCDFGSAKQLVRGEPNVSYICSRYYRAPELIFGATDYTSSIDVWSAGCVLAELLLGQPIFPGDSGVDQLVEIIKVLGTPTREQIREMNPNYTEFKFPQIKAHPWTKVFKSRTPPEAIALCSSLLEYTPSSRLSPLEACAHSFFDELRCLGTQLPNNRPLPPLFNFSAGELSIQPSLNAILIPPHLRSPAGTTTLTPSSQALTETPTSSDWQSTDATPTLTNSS
T3 sequence (P11309 whole entry): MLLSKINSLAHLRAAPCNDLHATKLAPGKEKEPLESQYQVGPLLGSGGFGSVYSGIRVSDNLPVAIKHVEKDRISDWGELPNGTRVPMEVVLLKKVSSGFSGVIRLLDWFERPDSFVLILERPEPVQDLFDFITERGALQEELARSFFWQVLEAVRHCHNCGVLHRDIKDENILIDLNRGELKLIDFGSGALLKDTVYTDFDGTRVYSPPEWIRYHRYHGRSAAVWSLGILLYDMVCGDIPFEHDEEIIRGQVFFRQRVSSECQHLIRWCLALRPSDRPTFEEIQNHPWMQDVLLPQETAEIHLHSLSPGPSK
T1 sequence (P49841 whole entry, the tested form may be a part): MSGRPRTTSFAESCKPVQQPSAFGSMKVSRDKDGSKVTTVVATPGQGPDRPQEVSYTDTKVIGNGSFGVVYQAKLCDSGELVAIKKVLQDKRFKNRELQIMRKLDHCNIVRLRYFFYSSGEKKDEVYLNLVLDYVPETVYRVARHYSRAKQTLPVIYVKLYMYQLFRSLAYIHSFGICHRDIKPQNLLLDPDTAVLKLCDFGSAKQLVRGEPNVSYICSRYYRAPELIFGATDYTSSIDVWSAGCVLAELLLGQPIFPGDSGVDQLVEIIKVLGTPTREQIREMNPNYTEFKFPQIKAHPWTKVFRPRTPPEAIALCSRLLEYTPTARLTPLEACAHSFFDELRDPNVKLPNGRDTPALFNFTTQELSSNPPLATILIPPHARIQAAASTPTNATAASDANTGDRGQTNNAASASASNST
CLK2, sequence (P49760 whole entry): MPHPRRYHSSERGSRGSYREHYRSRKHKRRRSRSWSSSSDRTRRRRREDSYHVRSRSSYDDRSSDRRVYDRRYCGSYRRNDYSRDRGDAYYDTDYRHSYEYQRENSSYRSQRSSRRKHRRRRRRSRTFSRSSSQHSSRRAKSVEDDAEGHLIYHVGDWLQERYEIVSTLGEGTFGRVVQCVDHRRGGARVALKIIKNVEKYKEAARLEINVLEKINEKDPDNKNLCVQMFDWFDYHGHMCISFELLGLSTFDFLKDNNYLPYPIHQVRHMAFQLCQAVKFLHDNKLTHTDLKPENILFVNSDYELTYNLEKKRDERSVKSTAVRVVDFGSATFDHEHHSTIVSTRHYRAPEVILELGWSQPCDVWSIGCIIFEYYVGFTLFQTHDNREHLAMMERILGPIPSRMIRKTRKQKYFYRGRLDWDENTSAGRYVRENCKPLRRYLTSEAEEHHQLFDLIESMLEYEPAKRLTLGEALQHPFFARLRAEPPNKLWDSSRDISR
FLT4, sequence (P35916 25-1363): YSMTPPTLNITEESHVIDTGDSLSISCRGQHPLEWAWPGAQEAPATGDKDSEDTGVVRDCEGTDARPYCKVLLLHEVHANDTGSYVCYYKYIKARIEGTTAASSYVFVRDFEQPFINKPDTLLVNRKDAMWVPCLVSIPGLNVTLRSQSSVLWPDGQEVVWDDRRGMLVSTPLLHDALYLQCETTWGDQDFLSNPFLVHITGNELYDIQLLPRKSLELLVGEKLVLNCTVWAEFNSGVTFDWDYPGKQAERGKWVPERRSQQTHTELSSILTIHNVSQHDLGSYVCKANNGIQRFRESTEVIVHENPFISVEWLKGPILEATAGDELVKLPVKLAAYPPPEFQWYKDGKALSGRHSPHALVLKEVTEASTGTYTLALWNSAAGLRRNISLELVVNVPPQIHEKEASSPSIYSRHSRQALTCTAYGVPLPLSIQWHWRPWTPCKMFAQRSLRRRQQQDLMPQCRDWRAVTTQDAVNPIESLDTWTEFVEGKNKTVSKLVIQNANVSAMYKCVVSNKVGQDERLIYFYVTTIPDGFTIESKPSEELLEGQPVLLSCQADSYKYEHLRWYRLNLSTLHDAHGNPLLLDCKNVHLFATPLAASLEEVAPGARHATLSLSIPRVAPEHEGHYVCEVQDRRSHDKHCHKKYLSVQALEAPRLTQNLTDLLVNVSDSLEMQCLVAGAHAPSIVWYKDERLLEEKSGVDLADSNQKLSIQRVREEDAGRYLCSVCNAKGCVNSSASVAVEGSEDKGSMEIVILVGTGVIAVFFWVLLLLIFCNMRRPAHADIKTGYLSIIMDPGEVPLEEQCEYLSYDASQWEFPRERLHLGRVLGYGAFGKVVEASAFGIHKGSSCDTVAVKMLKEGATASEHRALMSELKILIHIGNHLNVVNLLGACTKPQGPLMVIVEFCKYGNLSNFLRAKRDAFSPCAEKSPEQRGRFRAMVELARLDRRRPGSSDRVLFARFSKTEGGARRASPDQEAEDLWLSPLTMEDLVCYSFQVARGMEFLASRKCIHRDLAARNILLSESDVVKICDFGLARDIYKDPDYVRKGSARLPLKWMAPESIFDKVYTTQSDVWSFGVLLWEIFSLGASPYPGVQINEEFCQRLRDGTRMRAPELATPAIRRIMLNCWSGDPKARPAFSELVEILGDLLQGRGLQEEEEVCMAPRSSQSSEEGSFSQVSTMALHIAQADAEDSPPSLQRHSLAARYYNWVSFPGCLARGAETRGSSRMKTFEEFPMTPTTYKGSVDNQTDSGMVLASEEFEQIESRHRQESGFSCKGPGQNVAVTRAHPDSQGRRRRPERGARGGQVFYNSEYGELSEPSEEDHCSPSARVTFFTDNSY
DAPK1, sequence (P53355 whole entry): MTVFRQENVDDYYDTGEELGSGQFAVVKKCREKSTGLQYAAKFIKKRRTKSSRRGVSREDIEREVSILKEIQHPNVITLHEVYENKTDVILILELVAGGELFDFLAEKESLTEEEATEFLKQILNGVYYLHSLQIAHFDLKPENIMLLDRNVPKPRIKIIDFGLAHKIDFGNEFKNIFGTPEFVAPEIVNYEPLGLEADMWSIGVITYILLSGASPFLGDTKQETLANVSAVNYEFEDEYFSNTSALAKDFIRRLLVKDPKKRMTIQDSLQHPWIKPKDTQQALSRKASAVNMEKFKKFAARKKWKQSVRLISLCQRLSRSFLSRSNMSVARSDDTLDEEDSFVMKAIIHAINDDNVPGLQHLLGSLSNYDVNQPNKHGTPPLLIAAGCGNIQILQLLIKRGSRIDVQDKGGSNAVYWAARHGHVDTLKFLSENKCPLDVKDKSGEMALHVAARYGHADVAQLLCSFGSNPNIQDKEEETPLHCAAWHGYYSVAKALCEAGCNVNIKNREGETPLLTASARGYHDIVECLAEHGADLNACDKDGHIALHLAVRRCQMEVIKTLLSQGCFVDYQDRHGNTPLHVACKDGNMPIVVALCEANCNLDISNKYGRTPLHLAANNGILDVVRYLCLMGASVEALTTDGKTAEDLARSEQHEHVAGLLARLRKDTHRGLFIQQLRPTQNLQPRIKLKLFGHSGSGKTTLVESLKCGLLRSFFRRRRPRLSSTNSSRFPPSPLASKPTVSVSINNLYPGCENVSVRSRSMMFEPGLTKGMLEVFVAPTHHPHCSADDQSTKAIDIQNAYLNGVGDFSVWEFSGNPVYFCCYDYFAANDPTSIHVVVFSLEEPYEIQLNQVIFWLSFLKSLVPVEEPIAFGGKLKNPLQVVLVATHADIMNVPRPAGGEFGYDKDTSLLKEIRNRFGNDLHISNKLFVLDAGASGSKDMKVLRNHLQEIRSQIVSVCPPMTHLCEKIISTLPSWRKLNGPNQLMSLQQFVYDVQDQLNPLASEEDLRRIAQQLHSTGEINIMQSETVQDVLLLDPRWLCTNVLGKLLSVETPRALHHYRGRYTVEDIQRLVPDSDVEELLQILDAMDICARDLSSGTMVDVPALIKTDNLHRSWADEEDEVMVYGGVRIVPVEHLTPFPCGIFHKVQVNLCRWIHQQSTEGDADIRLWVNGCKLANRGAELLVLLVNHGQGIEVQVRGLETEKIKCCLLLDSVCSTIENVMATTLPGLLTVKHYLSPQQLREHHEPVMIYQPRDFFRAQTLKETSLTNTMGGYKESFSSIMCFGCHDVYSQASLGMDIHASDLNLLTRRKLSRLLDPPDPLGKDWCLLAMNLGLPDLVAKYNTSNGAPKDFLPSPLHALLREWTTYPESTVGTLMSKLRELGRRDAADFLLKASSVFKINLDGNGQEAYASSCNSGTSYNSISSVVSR
PAK1 kinase domain (residues 249 to 545), sequence (Q13153 249-545): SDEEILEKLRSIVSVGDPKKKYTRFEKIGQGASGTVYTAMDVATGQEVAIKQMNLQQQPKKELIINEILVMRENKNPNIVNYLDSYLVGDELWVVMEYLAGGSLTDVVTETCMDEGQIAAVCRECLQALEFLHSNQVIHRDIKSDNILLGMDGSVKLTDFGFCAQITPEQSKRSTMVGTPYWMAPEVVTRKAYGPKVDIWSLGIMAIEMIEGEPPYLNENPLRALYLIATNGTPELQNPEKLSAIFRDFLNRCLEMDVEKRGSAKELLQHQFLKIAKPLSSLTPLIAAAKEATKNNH

For `Nc1cnc2c(c1)c1c(c3c4ccccc4[n-]c23)C(=O)NC1=O.[C-]#[O+].[Cl][Ru+3].[NH-]Cc1ccccn1` [Λ-OS1], the IC50 (commonly the midpoint of a concentration-inhibition curve) at GSK3β [1] was 0.006 µM; at FLT4 it was 1.18 µM; on MLCK it was 0.022 µM; at DAPK1, 22.8 µM; at PIM1 [4] it was 0.014 µM; in assay [7] it was above 100 µM. Besides, the IC50 on GSK3α [8] (read-out: IC50 GSK3α, 100 μM ATP) was found to be 0.0009 µM. In addition, the “number of kinases out of 102 with activity higher than 75%” value in [2] is 98. Besides, at GSK3α [3], the “residual activity GSK3α” value worked out at 6%. Further, the “residual activity PIM1” value at PIM1 [5] amounted to 13%. For the same compound, on GSK3β [6], the “residual activity GSK3β” value was 58%. Moreover, the “IC50 value ratio of GSK3α/PAK1” value at GSK3α [8] (100 μM ATP) was below 0.000009. Moreover, at GSK3α [8] (IC50 ratio, 100 μM ATP), the “selectivity for the α- over β-isoform of GSK3” value is “ca. 7 fold”. In addition, the “lower IC50 value compared to respective pyridocarbazole ligand, GSK3α” value on GSK3α [8] (metal complex vs free ligand) is 8890 fold. Moreover, at CLK2, the “residual activity CLK2” value turned out to be 33%.
